What was measured:
[1] = biological target: T1, Bromodomain-containing protein 2 (Homo sapiens, UniProt P25440); assay: Binding affinity to second bromodomain of BRD2 assessed as change in melting temperature at 100 uM by differential scanning fluorimetry
Summary of the method: (§1)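 Thermal shift by differential scanning fluorimetry on a real-time PCR instrument. Bromodomain protein at 2 μM, compound at 100 μM, in 10 mM HEPES pH 7.5, 500 mM NaCl with SyproOrange dye diluted 1:1000. The observed melting temperature shift was measured in duplicate, and the average was reported.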
Target sequence in this assay (P25440 whole entry, looked up): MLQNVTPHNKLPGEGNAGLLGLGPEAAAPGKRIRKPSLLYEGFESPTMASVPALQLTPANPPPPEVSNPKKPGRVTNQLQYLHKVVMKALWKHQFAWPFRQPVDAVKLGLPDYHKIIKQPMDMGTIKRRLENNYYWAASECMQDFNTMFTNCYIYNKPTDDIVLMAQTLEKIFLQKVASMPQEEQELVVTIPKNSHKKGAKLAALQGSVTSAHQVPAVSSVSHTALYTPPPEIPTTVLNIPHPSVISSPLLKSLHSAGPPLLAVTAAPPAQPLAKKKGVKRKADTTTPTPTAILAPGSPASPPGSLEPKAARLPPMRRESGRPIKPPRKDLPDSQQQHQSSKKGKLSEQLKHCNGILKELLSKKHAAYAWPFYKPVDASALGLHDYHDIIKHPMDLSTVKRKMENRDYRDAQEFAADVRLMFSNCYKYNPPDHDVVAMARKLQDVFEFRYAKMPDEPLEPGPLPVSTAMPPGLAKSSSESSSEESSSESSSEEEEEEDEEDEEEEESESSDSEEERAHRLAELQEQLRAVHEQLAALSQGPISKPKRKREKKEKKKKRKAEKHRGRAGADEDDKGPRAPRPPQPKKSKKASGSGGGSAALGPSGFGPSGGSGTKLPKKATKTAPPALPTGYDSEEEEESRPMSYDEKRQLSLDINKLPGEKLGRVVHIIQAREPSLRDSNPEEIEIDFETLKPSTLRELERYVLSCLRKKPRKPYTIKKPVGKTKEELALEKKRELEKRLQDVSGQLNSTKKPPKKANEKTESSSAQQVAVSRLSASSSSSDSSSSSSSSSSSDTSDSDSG

[2] = biological target: Histone acetyltransferase KAT2B (Homo sapiens) (UniProt Q92831); assay: Binding affinity to PCAF assessed as change in melting temperature at 100 uM by differential scanning fluorimetry; summary of the method: as §1
[3] = biological target: T2, Bromodomain-containing protein 4 (Homo sapiens, UniProt O60885); assay: Binding affinity to second bromodomain of BRD4 assessed as change in melting temperature at 100 uM by differential scanning fluorimetry; summary of the method: as §1
[4] = biological target: T3, CREB-binding protein (Homo sapiens, UniProt Q92793); assay: Displacement of H3K56Ac from human CREBBP by peptide displacement assay
Target sequence in this assay (Q92793 whole entry): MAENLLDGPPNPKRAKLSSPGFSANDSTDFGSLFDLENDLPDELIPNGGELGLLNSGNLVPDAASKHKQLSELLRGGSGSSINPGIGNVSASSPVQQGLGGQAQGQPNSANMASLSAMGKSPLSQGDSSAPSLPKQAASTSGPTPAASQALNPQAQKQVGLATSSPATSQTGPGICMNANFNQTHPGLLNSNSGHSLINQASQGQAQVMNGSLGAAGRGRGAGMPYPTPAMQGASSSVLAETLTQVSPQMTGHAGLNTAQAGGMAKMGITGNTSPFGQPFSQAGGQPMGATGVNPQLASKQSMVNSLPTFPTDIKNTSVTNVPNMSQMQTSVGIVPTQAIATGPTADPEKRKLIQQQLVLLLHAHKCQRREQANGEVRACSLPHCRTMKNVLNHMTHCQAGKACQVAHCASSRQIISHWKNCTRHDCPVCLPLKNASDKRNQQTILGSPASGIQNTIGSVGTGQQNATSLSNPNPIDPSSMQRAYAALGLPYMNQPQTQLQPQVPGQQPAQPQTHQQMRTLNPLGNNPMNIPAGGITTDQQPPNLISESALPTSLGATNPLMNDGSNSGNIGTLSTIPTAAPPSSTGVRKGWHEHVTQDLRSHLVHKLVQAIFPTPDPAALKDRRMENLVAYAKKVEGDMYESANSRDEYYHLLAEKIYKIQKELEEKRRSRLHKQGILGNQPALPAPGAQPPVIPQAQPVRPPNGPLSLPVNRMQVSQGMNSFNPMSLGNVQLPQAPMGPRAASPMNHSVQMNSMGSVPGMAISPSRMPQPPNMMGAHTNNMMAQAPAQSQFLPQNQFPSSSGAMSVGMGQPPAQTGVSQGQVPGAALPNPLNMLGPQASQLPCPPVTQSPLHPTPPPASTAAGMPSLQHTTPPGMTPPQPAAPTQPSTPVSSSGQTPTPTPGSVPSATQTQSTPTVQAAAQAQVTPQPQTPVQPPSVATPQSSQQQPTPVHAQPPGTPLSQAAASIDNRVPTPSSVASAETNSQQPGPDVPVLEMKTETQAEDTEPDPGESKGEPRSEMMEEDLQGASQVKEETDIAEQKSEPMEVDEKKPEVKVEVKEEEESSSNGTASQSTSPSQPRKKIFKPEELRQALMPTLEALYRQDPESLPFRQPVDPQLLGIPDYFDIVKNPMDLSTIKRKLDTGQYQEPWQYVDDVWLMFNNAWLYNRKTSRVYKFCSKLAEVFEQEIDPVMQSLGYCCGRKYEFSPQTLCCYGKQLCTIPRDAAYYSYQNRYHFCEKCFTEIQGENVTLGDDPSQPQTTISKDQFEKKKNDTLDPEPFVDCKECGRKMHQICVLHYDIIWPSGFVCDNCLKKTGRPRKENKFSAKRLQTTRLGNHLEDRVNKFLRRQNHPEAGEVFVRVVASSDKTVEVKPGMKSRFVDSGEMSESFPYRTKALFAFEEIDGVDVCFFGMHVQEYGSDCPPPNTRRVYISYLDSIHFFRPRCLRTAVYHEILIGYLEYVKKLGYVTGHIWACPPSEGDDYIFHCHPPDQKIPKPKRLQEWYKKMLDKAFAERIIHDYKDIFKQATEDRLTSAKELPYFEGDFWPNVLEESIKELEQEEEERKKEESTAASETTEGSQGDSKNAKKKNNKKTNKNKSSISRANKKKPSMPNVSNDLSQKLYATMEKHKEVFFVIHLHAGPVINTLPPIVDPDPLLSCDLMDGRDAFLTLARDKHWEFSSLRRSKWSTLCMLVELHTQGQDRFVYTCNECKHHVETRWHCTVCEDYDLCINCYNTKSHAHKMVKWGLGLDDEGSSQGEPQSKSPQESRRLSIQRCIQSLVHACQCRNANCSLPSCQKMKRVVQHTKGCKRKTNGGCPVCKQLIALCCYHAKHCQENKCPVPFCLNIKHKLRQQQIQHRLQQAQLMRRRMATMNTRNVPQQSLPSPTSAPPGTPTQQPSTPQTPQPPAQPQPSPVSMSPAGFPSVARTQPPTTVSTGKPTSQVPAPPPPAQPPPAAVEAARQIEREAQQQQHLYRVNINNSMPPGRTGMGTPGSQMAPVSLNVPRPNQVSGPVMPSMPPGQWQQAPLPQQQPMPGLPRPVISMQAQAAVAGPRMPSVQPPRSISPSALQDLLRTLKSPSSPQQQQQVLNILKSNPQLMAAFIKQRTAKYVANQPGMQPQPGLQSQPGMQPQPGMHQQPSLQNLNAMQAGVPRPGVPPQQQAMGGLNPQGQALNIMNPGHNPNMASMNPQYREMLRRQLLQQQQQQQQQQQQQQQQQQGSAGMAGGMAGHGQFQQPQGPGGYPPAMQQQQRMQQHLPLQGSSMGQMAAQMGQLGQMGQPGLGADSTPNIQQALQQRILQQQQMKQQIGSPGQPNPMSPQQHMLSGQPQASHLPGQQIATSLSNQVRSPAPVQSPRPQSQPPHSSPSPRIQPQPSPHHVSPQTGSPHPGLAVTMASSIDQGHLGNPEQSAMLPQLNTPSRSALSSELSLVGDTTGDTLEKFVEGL

[5] = biological target: Bromodomain-containing protein 3 (Homo sapiens) (UniProt Q15059); assay: Binding affinity to first bromodomain of BRD3 assessed as change in melting temperature at 100 uM by differential scanning fluorimetry; summary of the method: as §1
[6] = biological target: T3, CREB-binding protein; assay: Binding affinity to CREBBP assessed as change in melting temperature at 100 uM by differential scanning fluorimetry; summary of the method: as §1
[7] = biological target: T2, Bromodomain-containing protein 4; assay: Binding affinity to first bromodomain of BRD4 assessed as change in melting temperature at 100 uM by differential scanning fluorimetry; summary of the method: as §1
[8] = biological target: T1, Bromodomain-containing protein 2; assay: Binding affinity to first bromodomain of BRD2 assessed as change in melting temperature at 100 uM by differential scanning fluorimetry; summary of the method: as §1
Target sequence in this assay (P25440 whole entry, looked up): as the sequence (P25440 whole entry, looked up) above

[9] = biological target: T4, Bromodomain adjacent to zinc finger domain protein 2B (Homo sapiens, UniProt Q9UIF8); assay: Binding affinity to BAZ2B assessed as change in melting temperature at 100 uM by differential scanning fluorimetry; summary of the method: as §1
[10] = Binding affinity to LOC93349 assessed as change in melting temperature at 100 uM by differential scanning fluorimetry; summary of the method: as §1
[11] = biological target: Protein polybromo-1 (Homo sapiens) (UniProt Q86U86); assay: Binding affinity to PB1 assessed as change in melting temperature at 100 uM by differential scanning fluorimetry; summary of the method: as §1
[12] = biological target: Bromodomain-containing protein 3 (Homo sapiens) (UniProt Q15059); assay: Binding affinity to second bromodomain of BRD3 assessed as change in melting temperature at 100 uM by differential scanning fluorimetry; summary of the method: as §1
[13] = biological target: Bromodomain testis-specific protein (Homo sapiens) (UniProt Q58F21); assay: Binding affinity to BRDT assessed as change in melting temperature at 100 uM by differential scanning fluorimetry; summary of the method: as §1
[14] = biological target: T1, Bromodomain-containing protein 2; assay: Displacement of H4Ac4 peptide from first bromodomain of human BRD2 by peptide displacement assay
Summary of the method: (§2)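 AlphaScreen displacement of a biotinylated tetra-acetylated H4 peptide (SGRGK(Ac)GGK(Ac)GLGK(Ac)GGAK(Ac)RHRK(Biotin)) from the bromodomain. Run in duplicate on one plate.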

[15] = biological target: T2, Bromodomain-containing protein 4; assay: Displacement of H4Ac4 peptide from first bromodomain of human BRD4 by peptide displacement assay; summary of the method: as §2
[16] = biological target: T3, CREB-binding protein; assay: Inhibition of CREBBP
Summary of the method: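 AlphaScreen peptide-displacement assay with the CREBBP bromodomain, using a biotinylated H3K56Ac histone peptide as the displaced ligand. Each concentration was run in duplicate on the same plate. IC50 was obtained by sigmoidal curve fitting of the duplicate data and reported with 95% confidence intervals, taken from a single assay.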
Target sequence in this assay (Q92793 whole entry): as the sequence (Q92793 whole entry) above

[17] = biological target: T4, Bromodomain adjacent to zinc finger domain protein 2B; assay: Inhibition of BAZ2B

Sequence of Bromodomain-containing protein 3 (Homo sapiens) (Q15059 2-726 limits assumed): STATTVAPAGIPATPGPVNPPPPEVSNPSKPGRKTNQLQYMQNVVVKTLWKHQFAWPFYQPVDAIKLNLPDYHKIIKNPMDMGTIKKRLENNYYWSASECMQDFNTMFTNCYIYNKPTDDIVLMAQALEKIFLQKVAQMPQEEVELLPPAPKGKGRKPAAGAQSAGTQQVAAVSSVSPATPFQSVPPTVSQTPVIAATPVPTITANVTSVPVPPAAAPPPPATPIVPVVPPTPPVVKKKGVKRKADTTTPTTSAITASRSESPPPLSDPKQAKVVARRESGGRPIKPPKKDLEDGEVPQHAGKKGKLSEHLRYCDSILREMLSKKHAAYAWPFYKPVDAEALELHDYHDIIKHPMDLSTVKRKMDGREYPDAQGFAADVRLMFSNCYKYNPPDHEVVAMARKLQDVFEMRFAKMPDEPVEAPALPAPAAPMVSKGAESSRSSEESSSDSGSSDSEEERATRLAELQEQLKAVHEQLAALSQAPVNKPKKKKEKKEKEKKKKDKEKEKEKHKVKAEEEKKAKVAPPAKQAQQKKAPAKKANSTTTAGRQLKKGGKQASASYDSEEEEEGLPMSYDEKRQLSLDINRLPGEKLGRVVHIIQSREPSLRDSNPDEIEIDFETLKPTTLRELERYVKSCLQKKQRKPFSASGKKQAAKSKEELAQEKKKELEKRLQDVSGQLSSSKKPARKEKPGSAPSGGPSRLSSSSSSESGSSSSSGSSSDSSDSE
Sequence of Histone acetyltransferase KAT2B (Homo sapiens) (Q92831 whole entry, looked up): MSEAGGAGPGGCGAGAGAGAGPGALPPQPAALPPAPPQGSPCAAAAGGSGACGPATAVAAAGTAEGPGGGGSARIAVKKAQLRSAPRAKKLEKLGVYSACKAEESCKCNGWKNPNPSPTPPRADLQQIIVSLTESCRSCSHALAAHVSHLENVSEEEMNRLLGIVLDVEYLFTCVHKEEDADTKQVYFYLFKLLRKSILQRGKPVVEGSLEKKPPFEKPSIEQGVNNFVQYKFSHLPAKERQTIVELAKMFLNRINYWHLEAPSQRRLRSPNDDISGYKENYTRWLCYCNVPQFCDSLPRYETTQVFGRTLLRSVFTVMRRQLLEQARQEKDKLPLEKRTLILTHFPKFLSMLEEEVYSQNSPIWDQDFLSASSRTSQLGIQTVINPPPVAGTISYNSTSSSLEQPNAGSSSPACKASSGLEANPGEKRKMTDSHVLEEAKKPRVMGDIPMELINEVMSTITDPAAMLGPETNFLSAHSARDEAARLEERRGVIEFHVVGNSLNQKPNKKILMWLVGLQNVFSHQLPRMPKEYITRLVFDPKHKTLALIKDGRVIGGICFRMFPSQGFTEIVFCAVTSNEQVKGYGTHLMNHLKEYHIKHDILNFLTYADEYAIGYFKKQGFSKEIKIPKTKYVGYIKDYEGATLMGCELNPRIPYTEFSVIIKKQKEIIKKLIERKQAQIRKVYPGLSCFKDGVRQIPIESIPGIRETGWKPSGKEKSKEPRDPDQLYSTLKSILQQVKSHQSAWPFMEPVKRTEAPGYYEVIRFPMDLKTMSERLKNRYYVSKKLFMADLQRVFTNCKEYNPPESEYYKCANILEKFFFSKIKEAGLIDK

| Structure (SMILES) | ΔTm [1] | ΔTm [2] | ΔTm [3] | IC50 [4] | ΔTm [5] | ΔTm [6] | ΔTm [7] | ΔTm [8] | ΔTm [9] | ΔTm [10] | ΔTm [11] | ΔTm [12] | ΔTm [13] | IC50 [14] | IC50 [15] | IC50 [16] | IC50 [17] |
| --- | --- | --- | --- | --- | --- | --- | --- | --- | --- | --- | --- | --- | --- | --- | --- | --- | --- |
| CCOC(=O)c1cc(OCC)cc(-c2c(C)noc2C)c1 | 3.3 °C |  | 3.8 °C | 49.4 µM | 3.6 °C | -0.2 °C | 3.7 °C | 2.3 °C |  | -0.2 °C | -0.1 °C | 3.8 °C | 1.1 °C | 3.3 µM | 7.7 µM |  |  |
| Cc1noc(C)c1-c1ccccc1 | 2.1 °C | -0.8 °C | 2.6 °C | > 200 µM | 1.6 °C | 0.6 °C | 2 °C | 0.9 °C | -0.1 °C | -0.6 °C | 0 °C | 1.9 °C | 0 °C | 34.3 µM | 84.2 µM |  |  |
| Cc1noc(C)c1-c1ccc2c(c1)CN(C)C(=O)N2 | 6.2 °C |  |  | 3.4 µM | 7.2 °C | 3.8 °C | 8 °C | 5.4 °C |  | -0.2 °C | 0.7 °C | 6.8 °C | 3.2 °C |  |  |  |  |
| CN1CCCC1=O [METHYLPYRROLIDONE] |  |  |  |  |  |  |  |  |  |  |  |  |  |  |  | 2300 µM | 34000 µM |

Results, then the molecule that gave them:

| ΔTm [1] | ΔTm [2] | ΔTm [3] | IC50 [4] | ΔTm [5] | ΔTm [6] | ΔTm [7] | ΔTm [8] | ΔTm [9] | ΔTm [10] | ΔTm [11] | ΔTm [12] | ΔTm [13] | IC50 [14] | IC50 [15] | IC50 [16] | IC50 [17] | Structure (SMILES) |
| --- | --- | --- | --- | --- | --- | --- | --- | --- | --- | --- | --- | --- | --- | --- | --- | --- | --- |
| 2.5 °C | -0.5 °C | 2.2 °C | 32.2 µM | 2.2 °C | 2.9 °C | 2.3 °C | 1.1 °C | -0.1 °C | -1.2 °C | -0.1 °C | 2.6 °C | -0.8 °C | 28.2 µM | 51.2 µM |  |  | CCOc1cc(C(=O)O)cc(-c2c(C)noc2C)c1 |
| 2.6 °C |  | 1.9 °C | 55.7 µM | 2 °C | 1.2 °C | 2.1 °C | 1.3 °C |  | -0.9 °C | -0.3 °C | 2.9 °C | -0.2 °C | 6 µM | 24.6 µM |  |  | CC(=O)c1cccc(-c2c(C)noc2C)c1 |
| 5.6 °C | 0 °C | 6.3 °C | 45.4 µM | 5.3 °C | 1.5 °C | 5.4 °C | 3.3 °C | 0.2 °C | -0.8 °C | 0.2 °C | 6.5 °C | 1.6 °C | 4.2 µM | 9.7 µM |  |  | Cc1noc(C)c1-c1cccc(C(C)O)c1 (racemic) |
| 8.3 °C |  | 8 °C | 28.1 µM | 8.5 °C | 4 °C | 8.5 °C | 6.1 °C |  | -0.9 °C | 0 °C | 8.9 °C | 3.5 °C | 1.6 µM | 4.8 µM |  |  | CCOc1cc(-c2c(C)noc2C)cc(C(C)O)c1 (racemic) |
| 3.7 °C |  | 4 °C | 86.9 µM | 2.7 °C | 0.7 °C | 2.8 °C | 1.3 °C |  | -0.9 °C | -0.2 °C | 4.2 °C | -0.4 °C | 7.4 µM | 23.2 µM |  |  | CCOc1cccc(-c2c(C)noc2C)c1 |
| 5.3 °C |  | 6.5 °C | 12.9 µM | 4.8 °C | 3.4 °C | 5.1 °C | 3.2 °C |  | -1 °C | -0.3 °C | 6 °C |  | 2.3 µM | 7.5 µM |  |  | CCOc1cc(C(C)=O)cc(-c2c(C)noc2C)c1 |

— ChEMBL document CHEMBL1828554, “3,5-dimethylisoxazoles act as acetyl-lysine-mimetic bromodomain ligands” (J Med Chem, 2011)
